Bioassay records deposited in PubChem BioAssay by Johns Hopkins Ion Channel Center.
TRPC6 act = activators of mouse TRPC6 channel; HEK293-TRPC6 membrane potential dye fluorescence; stronger effect = higher value; hit rate 0.13% among 310,000; Q61143; B-score at 10 µM;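 active means B-score of the integrated fluorescence ratio above library mean plus 3 SD, and starting fluorescence ratio within library mean plus 5 SD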;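 further: higher score means more depolarization so channel activation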
TRPC6 inh = mouse TRPC6 channel inhibition; Q61143; HEK293-TRPC6, membrane potential dye, ACh-evoked depolarization; stronger effect = lower value; B-score at 10 µM; hit rate 1.1% among 310,000; AID 2553;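 active means B-score under library mean minus 3 SD, initial fluorescence not abnormally high, positive integrated signal ratio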;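 further: B-score derived from integrated fluorescence ratio over the kinetic read; more negative B-score means stronger inhibition of depolarization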
TRPC4 act = opens the mouse TRPC4 cation channel; Q9QUQ5; HEK293 TRPC4beta/mu-opioid, Fluo4 calcium fluorescence; stronger effect = higher value; B-score at 10 µM; hit rate 0.49% among 310,000; AID 2237;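 active means B-score above 5 SD of library B-scores, and initial fluorescence ratio not above library mean plus 5 SD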;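 further: positive B-score marks a calcium rise read as TRPC4 activation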
Target sequence (Q9QUQ5 whole entry, looked up): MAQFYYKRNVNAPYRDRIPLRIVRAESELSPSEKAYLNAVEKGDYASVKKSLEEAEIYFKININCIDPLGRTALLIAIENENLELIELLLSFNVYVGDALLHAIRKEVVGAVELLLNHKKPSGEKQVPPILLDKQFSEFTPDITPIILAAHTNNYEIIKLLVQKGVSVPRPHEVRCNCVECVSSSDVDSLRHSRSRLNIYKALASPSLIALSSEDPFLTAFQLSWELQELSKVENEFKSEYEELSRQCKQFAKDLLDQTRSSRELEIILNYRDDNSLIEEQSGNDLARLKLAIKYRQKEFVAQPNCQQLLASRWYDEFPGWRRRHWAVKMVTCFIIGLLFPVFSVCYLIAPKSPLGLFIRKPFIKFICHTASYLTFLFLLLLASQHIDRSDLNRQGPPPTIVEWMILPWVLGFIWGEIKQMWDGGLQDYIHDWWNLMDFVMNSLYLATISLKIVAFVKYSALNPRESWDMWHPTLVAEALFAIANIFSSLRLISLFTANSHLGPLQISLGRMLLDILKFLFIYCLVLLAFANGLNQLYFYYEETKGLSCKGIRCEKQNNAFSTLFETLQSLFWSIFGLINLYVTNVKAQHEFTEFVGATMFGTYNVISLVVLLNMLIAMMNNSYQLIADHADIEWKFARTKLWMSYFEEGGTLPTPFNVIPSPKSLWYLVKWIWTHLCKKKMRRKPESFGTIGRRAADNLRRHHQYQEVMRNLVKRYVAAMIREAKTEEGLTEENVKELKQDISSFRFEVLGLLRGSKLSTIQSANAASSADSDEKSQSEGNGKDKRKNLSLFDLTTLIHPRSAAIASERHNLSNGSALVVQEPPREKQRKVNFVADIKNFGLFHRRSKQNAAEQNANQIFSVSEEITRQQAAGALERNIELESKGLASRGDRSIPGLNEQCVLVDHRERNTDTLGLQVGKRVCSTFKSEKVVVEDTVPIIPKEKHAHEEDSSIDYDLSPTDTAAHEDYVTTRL
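Technique: kinetic Fluo4 calcium fluorescence; Test system: TRPC4beta and mu-opioid receptor HEK293 stable cells; Measure: B-scored integrated calcium fluorescence ratio; Benchmarks: low control buffer alone, high control maximal DAMGO; Schedule: 45 min room-temperature Fluo4 loading, 110 s read.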
TRPC4 potent = allosterically enhances the mouse TRPC4 cation channel | AID 2227 | hit rate 0.42% among 310,000 | HEK293 TRPC4beta/mu-opioid, DAMGO EC20, Fluo-4 Ca2+ flux; stronger effect = higher value | B-score at 10 µM;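 active means B-score of calcium response area above 5 SD of library B-scores, with initial fluorescence ratio within 5 SD of library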
TRPC4 block = inhibitors of mouse TRPC4 channel; HEK293 TRPC4beta/mu-opioid, DAMGO-evoked Fluo4 calcium flux; stronger effect = lower value; B-score at 10 µM; hit rate 0.39% among 300,000; AID 2247;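 active means B-score over 3 SD under the library average, no early fluorescence shift, positive overall ratio signal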
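test system = HEK293 cells with stable TRPC4beta plus mu-opioid receptor expression | detection = Fluo4 Ca2+ flux fluorescence | read-out = integrated fluorescence ratio relative to baseline, converted to per-well B score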
TRPC4 sel inh 2 = mouse TRPC4 off-target activity of TRPC6 inhibitors, second screen; shares compounds with TRPC6 inh; HEK293 TRPC4/MOR, membrane potential dye fluorescence; channel activated by saturating DAMGO dose; inhibition, % at 10 µM; hit rate 42% among 920; AID 2776;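 active means compounds whose fluorescence signal differed from control wells by over 3 SD, either direction, in both duplicate plates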
TRPC4 spec = mouse TRPC4 off-target activity of TRPC6 inhibitors; shares compounds with TRPC6 inh; hit rate 61% among 920; HEK293 TRPC4/mu-opioid, membrane potential fluorescence; activity change, negative = inhibition, % at 10 µM;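 active means rise or fall in signal beyond 3 SD of buffer-only wells in both replicate plates, either sign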;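 further: integrated kinetic ratio of fluorescence range over baseline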
HEK293 MPD ctr 2-1 = second counter-screen for TRPC6 inhibitors: parental HEK293 cells. shares compounds with TRPC6 inh. parental HEK293 membrane potential dye fluorescence; maximal acetylcholine challenge after compound addition. signal change vs control, % at 10 µM. hit rate 31% among 920;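 active means membrane potential signal moving either way by over 3 SD of the maximum-effect control, in both duplicate plates, meaning non-specific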
HEK293 MPD ctr-1 = counter-screen for TRPC6 inhibitors: effect in parental HEK293 cells; hit rate 60% among 920; membrane potential signal change, % at 10 µM; parental HEK293 membrane potential dye fluorescence; shares compounds with TRPC6 inh;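 active means membrane potential signal shifting up or down by more than 3 SD of buffer-only wells, on both duplicate plates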
HEK293 MPD ctr-2 = counter-screen for TRPC6 modulators: effect in parental HEK293 cells. membrane potential signal change, % at 10 µM. hit rate 51% among 2,400. membrane potential dye fluorescence. AID 488924. shares compounds with TRPC6 inh;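 active means membrane potential signal moves up or down beyond 5 SD from buffer-only wells, on both duplicate plates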
HEK293 MPD ctr 2-2 = parental HEK293 nonspecific activity of TRPC6 modulators, second screen. inhibition, % at 10 µM. membrane potential dye fluorescence; after compound, maximal acetylcholine stimulation. hit rate 14% among 2,400. AID 488926. shares compounds with TRPC6 inh;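 active means membrane potential signal drops by more than 5 SD from the mean control signal, in both duplicate plates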
TRPC4/MOR mod = tests whether TRPC6 modulators also affect mouse TRPC4; HEK293 TRPC4/mu-opioid, membrane potential fluorescence; percent change from control (negative = decrease, positive = increase), % at 10 µM; shares compounds with TRPC6 inh; AID 488927; hit rate 69% among 2,400;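 active means membrane potential signal moved up or down beyond 5 SD of buffer control wells, in both duplicate plates, actives on both sides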
TRPC4 ctr inh 2 = second check of whether TRPC6 modulators also affect mouse TRPC4. shares compounds with TRPC6 inh. HEK293 TRPC4/mu-opioid, membrane potential dye fluorescence; stimulated with maximal-effect DAMGO. inhibition, % at 10 µM. hit rate 55% among 2,400. AID 488928;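 active means drop in membrane potential signal beyond 5 SD of the control wells in both duplicate plates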;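 further: TRPC4 counter screen for TRPC6 hits run under conditions tuned for TRPC6 not TRPC4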
TRPC6 inh conf = mouse TRPC6 inhibitor confirmation | HEK293-TRPC6, membrane potential dye, ACh-evoked depolarization | hit rate 43% among 3,300 | AID 488960 | shares compounds with TRPC6 inh | inhibition, % at 10 µM;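 active means fluorescence ratio falls more than 5 SD below the full-stimulation control mean, in both duplicate runs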;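 further: integrated fluorescence ratio of peak minus minimum over baseline after agonist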
TRPC6 act confirm = confirmation of mouse TRPC6 activators; shares compounds with TRPC6 inh; HEK293-TRPC6 membrane potential dye fluorescence, FDSS; activation, % at 10 µM; hit rate 11% among 2,800; AID 488961;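 active means ratio signal rise beyond 5 SD above unstimulated control wells' mean, seen in both duplicate runs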
Hits are given with their value; n = inactive; x = not tested or not shown; + = active, no number. Hits are enriched below; roughly 2.3% of the tested compounds scored in any of these assays.

SMILES	TRPC6 act	TRPC6 inh	TRPC4 act	TRPC4 potent	TRPC4 block	HEK293 MPD ctr-2	HEK293 MPD ctr 2-2	TRPC4/MOR mod	TRPC4 ctr inh 2	TRPC6 inh conf	TRPC6 act confirm	others
CN1CCN(C2Cc3ccc(F)cc3Sc3cc(F)c(Cl)cc32)CC1 (stereo not given)	n	n	n	n	n	x	x	x	x	x	x
O=C(Cc1ccc(F)cc1)NCc1cccnc1	n	n	n	n	n	x	x	x	x	x	x
Cc1nc2ccc(NS(=O)(=O)c3ccc4c(c3)OCCO4)cc2s1	n	n	n	n	n	x	x	x	x	x	x
CCOC(=O)/C(=N\Nc1ccccc1[N+](=O)[O-])c1csc(N)n1	n	-5.2	n	n	n	n	n	-18%	n	n	n
COc1ccc(C)cc1NCc1ccc([N+](=O)[O-])cc1	n	n	n	n	n	x	x	x	x	x	x
Cc1cccc(/C(N)=N/OC(=O)COc2ccc(Cl)cc2)c1	n	n	n	n	n	x	x	x	x	x	x
O=C(Cn1nc(C(=O)O)c2ccccc2c1=O)Nc1ccc2c(c1)C(=O)c1ccccc1C2=O	n	n	n	n	n	x	x	x	x	x	x
CN1CCN(S(=O)(=O)c2ccc(NC(=O)c3cccc(F)c3)cc2)CC1	n	n	n	n	n	x	x	x	x	x	x
COc1ccc(NC(=O)CN(C)C(=O)c2cc(C)on2)cc1	n	-5.7	n	n	n	n	n	n	n	n	n
Nc1ccc(/C=C/C(=O)c2cccs2)cc1	81	n	92	n	n	+	+	291%	76%	x	543%
Cc1ccc(-c2nc3ccccn3c2NCc2ccc3c(c2)OCO3)cc1	n	-5.5	n	n	n	n	n	-19%	69%	44%	n
O=C(NC1CCCC1)c1noc2c1CCCCC2	n	-7.99	n	n	n	x	x	x	x	n	n	TRPC4 sel inh 2=n;TRPC4 spec=n;HEK293 MPD ctr 2-1=n;HEK293 MPD ctr-1=n
CCn1cc(/C=C(\NC(=O)c2ccc(OC)cc2)C(=O)N2CCOCC2)c2ccccc21	n	n	n	n	n	x	x	x	x	x	x
Cc1c(C)n(Cc2ccccc2)c2ccc(C(=O)OCCCN(C)C)cc12	n	-8.51	n	n	n	x	x	x	x	74.5%	n	TRPC4 sel inh 2=33.5%;TRPC4 spec=n;HEK293 MPD ctr 2-1=n;HEK293 MPD ctr-1=n
CCc1ccc(OCC2NCCc3cc(OC)c(OC)cc32)cc1 (stereo not given)	n	-5.8	n	n	n	n	n	n	46%	n	n
Cc1ccc(S(=O)(=O)Nc2nc3ccccc3nc2NCC2CCCO2)c(C)c1 (stereo not given)	14	n	n	n	n	n	n	n	n	n	n
CC(=O)c1ccc(N2CCN(C(=O)CCC(=O)Nc3ccc4nc(N5CCN(C)CC5)cc(C)c4c3)CC2)cc1	13.1	n	n	n	n	n	n	16.0%	n	n	n
Cc1ccn2c(NC(=O)C(C)(C)Oc3ccc(Cl)cc3)c(-c3cccs3)nc2c1	n	-8.79	n	n	n	-120.0%	n	-26.0%	87.5%	58.0%	n
Cc1ccc(C(OCC(C)(C)C[N+](C)(C)C)c2ccccc2)cc1 (stereo not given)	n	-8.1	n	n	n	x	x	x	x	n	n	TRPC4 sel inh 2=n;TRPC4 spec=n;HEK293 MPD ctr 2-1=19%;HEK293 MPD ctr-1=n
COc1ccc(OCC(O)Cn2c(=N)n(Cc3ccccc3)c3ccccc32)cc1 (stereo not given)	n	n	n	n	n	x	x	x	x	x	x
COc1cc(NC2=Nc3cccc4cccc2c34)cc(OC)c1OC	n	-5.1	n	n	n	n	n	n	32%	n	n
NS(=O)(=O)c1ccc(NC(=O)c2cc(-c3cc(Cl)ccc3O)n[nH]2)cc1	n	n	n	n	n	x	x	x	x	x	x
CC(C)[C@H](NC(=O)N1CCn2c1nc1ccccc12)C(=O)NCC1CCCO1 (stereo not given in full)	n	n	n	n	n	x	x	x	x	x	x
Cc1ccc[n+](CC(=O)c2cc3ccccc3oc2=O)c1	n	-6.5	n	n	n	-76%	n	-22%	n	70%	n
CN1CCc2c(sc3nc(SCC(N)=O)n(-c4ccc(Cl)cc4)c(=O)c23)C1	n	n	n	n	n	x	x	x	x	x	x
SMILES	TRPC6 act	TRPC6 inh	TRPC4 act	TRPC4 potent	TRPC4 block	HEK293 MPD ctr-2	HEK293 MPD ctr 2-2	TRPC4/MOR mod	TRPC4 ctr inh 2	TRPC6 inh conf	TRPC6 act confirm	others
CC(CCc1ccccc1)NCc1cccc2ccccc12 (stereo not given)	n	-7.36	n	n	n	x	x	x	x	67.0%	x	TRPC4 sel inh 2=n;TRPC4 spec=32.0%;HEK293 MPD ctr 2-1=n;HEK293 MPD ctr-1=14.7%
COCCNC(=O)/C(C#N)=C/c1ccc(N2CCOCC2)o1	n	n	n	n	n	x	x	x	x	x	x
O=C(NCc1ccccc1)c1noc2c1CCCCC2	n	n	n	n	n	x	x	x	x	x	x
COc1ccccc1CCn1c(N)cc(=O)[nH]c1=O	n	n	n	n	n	x	x	x	x	x	x
Cc1cc2cc(C)c(NCCNC(=O)c3ccccc3F)nc2cc1C	n	-5.9	n	n	n	n	n	n	46%	n	n
CCCCCCn1c2c(c(=N)c3c1CCC3)CCC2	n	-8.5	n	n	n	x	x	x	x	78%	n	TRPC4 sel inh 2=69%;TRPC4 spec=-25%;HEK293 MPD ctr 2-1=-12%;HEK293 MPD ctr-1=-452%
COc1cccc(OC)c1C(=O)NCCc1ccccc1	n	n	n	n	n	x	x	x	x	x	x
O=C(CN1CCN(Cc2ccccc2)CC1)N=Nc1c(O)[nH]c2ccccc12	n	n	n	n	n	x	x	x	x	x	x
O=C(COC(=O)/C=C/c1ccccc1Cl)NCCNC(=O)COC(=O)/C=C/c1ccccc1Cl	n	n	n	n	n	x	x	x	x	x	x
CN(C)CCCN(C(=O)c1ccc(S(=O)(=O)N2CCc3ccccc3C2)cc1)c1nc2c(F)cccc2s1	n	n	n	n	n	x	x	x	x	x	x
Cc1cc(C)c(NC(=O)C2CCN(c3cnccn3)CC2)c(C)c1	n	n	n	n	n	x	x	x	x	x	x
CC(C(=O)Nc1ccc2c(c1)OCCO2)N1CCN(C(=O)c2ccco2)CC1 (stereo not given)	n	n	n	n	n	x	x	x	x	x	x
